Legend:
[1] = Inhibition of Voltage-dependent N-type calcium channel in human IMR32 cells by FLIPR based Ca(2+) flux assay; type: cell-based, IMR-32
Procedure, shortened: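 IMR32 cells were plated at 120,000/well and grown 48 h at 37 °C, 5% CO₂. Cells were loaded with Calcium 4 dye in HBSS/1 mM HEPES pH 7.4 for 1.5 h at room temperature, with antagonists present for 1 h of loading.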

[2] = Inhibition of L-type calcium channel in mouse ND7/23 cells by FLIPR based Ca(2+) flux assay; type: cell-based
Procedure, shortened: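 ND7/23 cells were grown in DMEM with 10% heat-inactivated FBS and seeded at 5.0 × 10⁴ cells/well. After 24 h at 37 °C, 5% CO₂, cells were loaded with calcium dye in HBSS/20 mM HEPES pH 7.4 for 1.5 h at room temperature. Compounds were added for 3 min, then channels were activated with HBSS containing 50 mM KCl/2.5 mM CaCl₂.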

[3] = target: Voltage-dependent N-type calcium channel subunit alpha-1B (Rattus norvegicus) (UniProt Q02294); details: HEK293, 0.3 uM
[4] = target: Voltage-dependent N-type calcium channel subunit alpha-1B (Rattus norvegicus) (UniProt Q02294); details: HEK293, 0.3 uM; remark: listed apart in the source
[5] = tested on: Rattus norvegicus; assay: Analgesic activity in ip dosed Sprague-Dawley rat acute inflammatory pain model assessed as reduction in carrageenan-induced thermal hypersensitivity of paw withdrawal latency dosed 30 mins before thermal hypersensitivity assessment; type: functional, organism-based
Procedure, shortened: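 Male rats 200–350 g; 10% DMSO/PEG400 vehicle; doses 3, 10, 30 mg/kg ip, n = 6. Carrageenan is injected into the plantar surface of the right hind paw. After 2 h, a Hargreaves radiant heat stimulus is applied on 30 °C glass, with cut-off 20.48 s. Both paws are tested in 3 trials about 5 min apart. Latency is taken as the mean of the two shortest readings.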

[6] = tested on: Rattus norvegicus; assay: Analgesic activity in ip dosed Sprague-Dawley rat osteoarthritis pain model assessed as increase in maximum compressive grip force dosed 30 mins before grip force assessment; type: functional, organism-based
Procedure, shortened: (§1)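 Male Sprague-Dawley rats (200–350 g) were tested at least 21 days after MIA injection. Dosing was 3, 10 or 30 mg/kg ip in 10% DMSO/PEG 400, 30 min before testing; n = 12 per group. Hindlimb grip force was measured twice ~2 min apart to get CFmax, normalised to body weight. Vehicle group set as 0%, age-matched naive group as 100%.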

[7] = tested on: Rattus norvegicus; assay: Analgesic activity in Sprague-Dawley rat osteoarthritis pain model assessed as increase in maximum compressive grip force at 30 mg/kg, ip dosed 30 mins before grip force assessment; type: functional; details: route intraperitoneal; procedure, shortened: as §1
[8] = tested on: Rattus norvegicus; assay: Cardiovascular toxicity in anesthetized Sprague-Dawley rat assessed as changes in mean arterial pressure at 10 mg/kg, iv by hemodynamic function study; type: organism-based, Artery; parameters: dose 10 mg/kg, route intravenous; details: in vivo
[9] = Stability in rat liver microsomes assessed as compound remaining measured after 30 mins; type: ADME, Microsome; details: read-out: Stability
Procedure, shortened: (§2)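 Compound is incubated with human or rat liver microsomes, and percent parent remaining is measured after 30 min.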

[10] = target: Voltage-gated L-type calcium channel (Rattus norvegicus, UniProt P22002+Q02485+P27732); assay: Inhibition of L-type calcium channel in Sprague-Dawley rat aorta assessed as relaxation of Kcl-induced tissue contraction by aortic ring relaxation assay; type: tissue-based
[11] = tested on: Rattus norvegicus; assay: Analgesic activity in Sprague-Dawley rat acute inflammatory pain model assessed as inhibition of carrageenan-induced thermal hypersensitivity of paw withdrawal latency at 30 mg/kg, ip dosed 30 mins before thermal hypersensitivity assessment; type: functional; details: route intraperitoneal
Procedure, shortened: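 Male Sprague-Dawley rats (200–350 g) received 3, 10 or 30 mg/kg ip in 10% DMSO/PEG 400, n = 6. Dosing was 30 min before testing, and testing was 2 h after intraplantar carrageenan in the right hind paw. Hargreaves radiant heat on 30 °C glass, 4.50 amp, 20.48 s cutoff; each paw tested 3 times ~5 min apart. PWL is the mean of the two shortest latencies.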

[12] = tested on: Rattus norvegicus; assay: Neurotoxicity in Sprague-Dawley rat assessed as induction of rotarod performance deficit at 3 to 30 mg/kg, ip and measured once animals were placed back on rotarod apparatus for 3 consecutive testing trials 30 mins following compound dosing; type: toxicity, organism-based; parameters: dose 3-30 mg/kg, route intraperitoneal; details: in vivo, 0.5 h
Procedure, shortened: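 Male rats first receive three training sessions on an accelerating rod, 0–20 rpm over 60 s. Dosing is 3, 10, 30 mg/kg ip in 10% DMSO/PEG400, n = 6 per group. There are 3 consecutive trials at 30 min post-dose, recording fall latency with a 60 s cut-off.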

[13] = Aqueous solubility of the compound; type: physicochemical; details: buffer
[14] = tested on: Rattus norvegicus; assay: Cardiovascular toxicity in anesthetized Sprague-Dawley rat assessed as changes in heart rate at 10 mg/kg, iv by hemodynamic function study; type: organism-based; parameters: dose 10 mg/kg, route intravenous; details: in vivo
[15] = Therapeutic index, ratio of cardiovascular effect in Sprague-Dawley rat at 10 mg/kg, iv to EC50 for analgesic activity in ip dosed Sprague-Dawley rat osteoarthritis pain model; type: organism-based; parameters: dose 10 mg/kg, route intravenous; details: in vivo, read-out: TI
[16] = tested on: Rattus norvegicus; assay: Cardiovascular toxicity in anesthetized Sprague-Dawley rat assessed as changes in dp/dt rate at 10 mg/kg, iv by hemodynamic function study; type: organism-based; parameters: dose 10 mg/kg, route intravenous; details: in vivo
[17] = Protein binding in plasma; type: ADME, cell-free; details: read-out: PPB
[18] = Stability in human liver microsomes assessed as compound remaining measured after 30 mins; type: ADME, Microsome; details: read-out: Stability; procedure, shortened: as §2
[19] = Bioavailability in ip dosed Sprague-Dawley rat; type: ADME, organism-based; details: in vivo
[20] = target: Voltage-dependent N-type calcium channel subunit alpha-1B (Rattus norvegicus, UniProt Q02294); assay: Inhibition of rat Cav2.2 expressed in HEK293 cells under inactivating depolarizing conditions at holding potential of -80 to -95 mV and stepped to 0 mV once every 5 seconds by whole cell patch clamp assay
[21] = tested on: Rattus norvegicus; assay: Analgesic activity in Sprague-Dawley rat persistent pain model assessed as inhibition of flinching behavior at 10 mg/kg, ip dosed 30 mins before formalin challenge measured for 20 mins following formalin challenge
[22] = tested on: Rattus norvegicus; assay: Analgesic activity in Sprague-Dawley rat persistent pain model assessed as inhibition of flinching behavior at 30 mg/kg, ip dosed 30 mins before formalin challenge measured for 20 mins following formalin challenge; type: functional; details: route intraperitoneal
Procedure, shortened: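 Male Sprague-Dawley rats (200–350 g) were dosed ip in 10% DMSO/PEG 400 (3, 10, 30 mg/kg; n = 6) 30 min before formalin. They then received 50 µl of 5% formalin s.c. into the dorsal right hind paw. Flinches of the injected paw were counted 30–50 min after injection (phase II), sampling one 60 s period per 5 min interval.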

[23] = Homo sapiens, IMR-32, read-out: IC50
[24] = Homo sapiens, IMR-32, read-out: pIC50 (converted)

Chain of Voltage-dependent N-type calcium channel subunit alpha-1B (Rattus norvegicus) (Q02294 whole entry, looked up): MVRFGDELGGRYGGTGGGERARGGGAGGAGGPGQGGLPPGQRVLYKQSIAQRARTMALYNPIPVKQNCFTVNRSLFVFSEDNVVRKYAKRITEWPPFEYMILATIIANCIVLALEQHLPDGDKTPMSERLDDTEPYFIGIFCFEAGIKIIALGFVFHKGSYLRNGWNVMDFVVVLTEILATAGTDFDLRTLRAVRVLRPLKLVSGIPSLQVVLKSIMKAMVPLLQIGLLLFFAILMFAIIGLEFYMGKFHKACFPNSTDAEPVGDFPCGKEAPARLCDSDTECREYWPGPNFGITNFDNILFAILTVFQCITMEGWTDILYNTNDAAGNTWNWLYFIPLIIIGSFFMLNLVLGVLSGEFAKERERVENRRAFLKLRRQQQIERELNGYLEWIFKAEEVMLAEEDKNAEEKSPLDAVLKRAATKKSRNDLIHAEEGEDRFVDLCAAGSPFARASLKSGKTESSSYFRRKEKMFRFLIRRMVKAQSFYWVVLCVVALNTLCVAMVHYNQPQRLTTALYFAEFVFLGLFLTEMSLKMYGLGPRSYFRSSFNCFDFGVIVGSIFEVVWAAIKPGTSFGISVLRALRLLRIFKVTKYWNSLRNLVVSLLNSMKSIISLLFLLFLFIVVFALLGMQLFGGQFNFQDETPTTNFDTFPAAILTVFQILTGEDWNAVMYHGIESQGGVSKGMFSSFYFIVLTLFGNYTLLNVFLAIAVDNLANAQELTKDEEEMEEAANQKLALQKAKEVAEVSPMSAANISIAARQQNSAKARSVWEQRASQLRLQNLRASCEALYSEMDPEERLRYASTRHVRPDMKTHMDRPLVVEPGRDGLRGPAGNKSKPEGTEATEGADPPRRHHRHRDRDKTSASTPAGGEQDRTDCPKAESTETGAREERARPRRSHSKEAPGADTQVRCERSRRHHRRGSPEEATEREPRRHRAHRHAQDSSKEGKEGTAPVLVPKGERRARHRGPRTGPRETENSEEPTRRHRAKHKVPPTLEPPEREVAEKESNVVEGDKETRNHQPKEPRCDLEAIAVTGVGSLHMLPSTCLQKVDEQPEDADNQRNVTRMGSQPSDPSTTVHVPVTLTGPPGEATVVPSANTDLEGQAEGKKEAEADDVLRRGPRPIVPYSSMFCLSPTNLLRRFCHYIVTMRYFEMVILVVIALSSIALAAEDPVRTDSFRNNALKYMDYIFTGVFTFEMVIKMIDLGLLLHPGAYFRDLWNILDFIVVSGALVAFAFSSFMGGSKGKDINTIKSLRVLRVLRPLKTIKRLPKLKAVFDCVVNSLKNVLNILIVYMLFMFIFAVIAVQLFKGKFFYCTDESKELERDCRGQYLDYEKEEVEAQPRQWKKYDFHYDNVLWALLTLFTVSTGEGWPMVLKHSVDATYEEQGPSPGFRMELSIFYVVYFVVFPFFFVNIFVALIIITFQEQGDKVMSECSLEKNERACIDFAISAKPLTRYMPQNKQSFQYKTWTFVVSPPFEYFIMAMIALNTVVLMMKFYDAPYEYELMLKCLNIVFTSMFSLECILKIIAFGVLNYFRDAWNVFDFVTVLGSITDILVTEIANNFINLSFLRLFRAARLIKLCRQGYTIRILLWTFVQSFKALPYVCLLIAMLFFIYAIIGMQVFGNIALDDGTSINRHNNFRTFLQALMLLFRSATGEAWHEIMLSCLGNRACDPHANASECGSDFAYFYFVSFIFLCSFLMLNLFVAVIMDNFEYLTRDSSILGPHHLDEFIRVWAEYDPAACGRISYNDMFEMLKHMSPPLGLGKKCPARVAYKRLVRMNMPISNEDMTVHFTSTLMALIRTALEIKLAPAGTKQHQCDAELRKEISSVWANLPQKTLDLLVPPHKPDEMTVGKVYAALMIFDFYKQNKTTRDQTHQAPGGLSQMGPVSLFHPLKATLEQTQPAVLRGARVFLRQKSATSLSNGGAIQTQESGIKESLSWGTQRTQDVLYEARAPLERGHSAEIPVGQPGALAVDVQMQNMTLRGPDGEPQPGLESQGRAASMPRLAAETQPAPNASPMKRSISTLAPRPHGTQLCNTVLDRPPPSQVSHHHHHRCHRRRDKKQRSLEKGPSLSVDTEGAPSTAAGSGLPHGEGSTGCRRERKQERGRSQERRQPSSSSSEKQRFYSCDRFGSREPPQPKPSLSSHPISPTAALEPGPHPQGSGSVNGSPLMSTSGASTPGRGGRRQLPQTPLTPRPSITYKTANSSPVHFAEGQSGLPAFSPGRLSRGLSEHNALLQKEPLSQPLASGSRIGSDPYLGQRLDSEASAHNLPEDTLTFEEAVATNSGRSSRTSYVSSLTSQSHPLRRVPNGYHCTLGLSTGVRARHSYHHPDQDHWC
Chain of Voltage-dependent N-type calcium channel subunit alpha-1B (Q02294 whole entry): as the sequence (Q02294 whole entry, looked up) above

SMILES	IC50 [1, 23]	IC50 [1, 24]	IC50 ([2]; read-out: IC50)	IC50 ([2]; read-out: pIC50 (converted))	also measured
CCCC(CCC)C(=O)N[C@H]1CC[C@H]2CN(Cc3cccc(C(F)(F)F)c3)C[C@H]21 (relative stereo)	0.95 µM	0.955 µM	20.1 µM	20.4 µM	
O=C(N[C@@H]1CC[C@@H]2CN(Cc3ccccc3)C[C@@H]21)C(c1ccccc1)C1CCCCC1 (mixture of isomers)	1.06 µM	1.07 µM	> 30 µM		
O=C(N[C@H]1CC[C@H]2CN(Cc3ccccc3)C[C@H]21)C1(c2ccccc2)CCCCC1 (relative stereo)	1.04 µM	1.02 µM	5.56 µM	5.62 µM	
O=C(N[C@H]1CC[C@H]2CN(Cc3cccc(C(F)(F)F)c3)C[C@H]21)C1CCCCC1 (racemic)	1.26 µM	1.26 µM	16.1 µM	16.2 µM	
O=C(N[C@H]1CC[C@H]2CN(Cc3cccc(C(F)(F)F)c3)C[C@H]21)C(C1CCCCC1)C1CCCCC1 [listing 1 of 2 here]					inhibition [3]: 77%; inhibition [4]: 49%; Activity [5]: Dose-dependent effect; Activity [6]: Dose-dependent effect
O=C(N[C@H]1CC[C@H]2CN(Cc3ccccc3)C[C@H]21)C(C1CCCCC1)C1CCCCC1					pIC50 ([1]; imr-32): 4.78; IC50 ([1]; imr-32, read-out: IC50): 16.5 µM
O=C(N[C@H]1CC[C@H]2CN(Cc3cccc(C(F)(F)F)c3)C[C@H]21)C1CCCCCC1 (racemic)	0.56 µM	0.562 µM	9.3 µM	13.8 µM	
O=C(N[C@@H]1CC[C@@H]2CN(Cc3cccc(C(F)(F)F)c3)C[C@@H]21)C(C1CCCCC1)C1CCCCC1	1.4 µM		> 30 µM		
O=C(N[C@H]1CC[C@H]2CN(Cc3ccccc3F)C[C@H]21)C(C1CCCCC1)C1CCCCC1	1.12 µM	1.12 µM	> 30 µM		
CC(C)C(C(=O)N[C@@H]1CC[C@@H]2CN(Cc3ccccc3)C[C@@H]21)c1ccccc1 (mixture of isomers)	1.46 µM	1.48 µM	7.21 µM	7.24 µM	
O=C(N[C@H]1CC[C@H]2CN(Cc3ccccc3C(F)(F)F)C[C@H]21)C(C1CCCCC1)C1CCCCC1	2.43 µM	2.45 µM	> 30 µM		
CCC(CC)C(=O)N[C@H]1CC[C@H]2CN(Cc3cccc(C(F)(F)F)c3)C[C@H]21 (racemic)	2.07 µM	2.09 µM	19 µM	19.1 µM	
O=C(N[C@H]1CC[C@H]2CN(Cc3ccccc3)C[C@H]21)C1(c2ccccc2)CCCC1 (racemic)	1.93 µM	1.95 µM	4.84 µM	4.79 µM	
O=C(N[C@H]1CC[C@H]2CN(Cc3cccc(C(F)(F)F)c3)C[C@H]21)C(c1ccccc1)c1ccccc1 (racemic)	0.67 µM	0.661 µM	6.3 µM	6.31 µM	
O=C(N[C@H]1CC[C@H]2CN(Cc3cccc(C(F)(F)F)c3)C[C@H]21)C(c1ccc(F)cc1)c1ccc(F)cc1 (relative stereo)	0.64 µM	0.646 µM	7.1 µM	7.08 µM	
Cc1cccc(CN2C[C@@H]3CC[C@H](NC(=O)C(C4CCCCC4)C4CCCCC4)[C@@H]3C2)c1	0.86 µM	0.851 µM	22.3 µM	22.4 µM	
O=C(N[C@H]1CC[C@H]2CN(Cc3ccccc3)C[C@H]21)C(C1CCCCC1)C1CCCCC1 (relative stereo)			> 30 µM		pIC50 ([1]; imr-32): 5.33; IC50 ([1]; imr-32, read-out: IC50): 4.67 µM
O=C(N[C@H]1CC[C@H]2CN(Cc3ccc(F)cc3)C[C@H]21)C(C1CCCCC1)C1CCCCC1	0.74 µM	0.741 µM	22.9 µM	22.9 µM	
O=C(N[C@H]1CC[C@H]2CN(Cc3cccc(C(F)(F)F)c3)C[C@H]21)C1CCCC1 (relative stereo)	2.31 µM	2.29 µM	12.8 µM	12.9 µM	
CC(C)C(C(=O)N[C@H]1CC[C@H]2CN(Cc3cccc(C(F)(F)F)c3)C[C@H]21)c1ccccc1 (mixture of isomers)	0.36 µM	0.355 µM	5 µM	5.01 µM	
O=C(N[C@H]1CC[C@H]2CN(Cc3cccc(C(F)(F)F)c3)C[C@H]21)C(C1CCCCC1)C1CCCCC1 [listing 2 of 2 here]		0.468 µM			Emax at 30 mg/kg [7]: 87%; Activity [8]: Non-toxic; IC50 ([1]; imr-32, read-out: IC50): 0.46 µM; remaining at 0.5 h [9]: < 5%; EC50 [10]: 46 µM; inhibition (INH) ([10]; rat): Dose-dependent effect; Emax at 30 mg/kg [11]: 67%; EC50 [6]: 2 µM; Activity [12]: Non-toxic; solubility [13]: < 3 µM; Activity [14]: Non-toxic; selectivity ratio [15]: > 15; Activity [16]: Non-toxic; fraction unbound [17]: < 0.01; remaining at 0.5 h [18]: < 5%; bioavailability [19]: 41%; IC50 [20]: 0.041 µM; inhibition in vivo at 10 mg/kg [21]: 51%; inhibition in vivo at 30 mg/kg [22]: 51%
O=C(N[C@H]1CC[C@H]2CN(Cc3cccc(OC(F)(F)F)c3)C[C@H]21)C(C1CCCCC1)C1CCCCC1	0.51 µM	0.417 µM	> 30 µM		
O=C(N[C@H]1CC[C@H]2CN(Cc3cccc(C(F)(F)F)c3)C[C@H]21)C(C1CCCCC1)C1CCCCC1 (relative stereo)			> 30 µM		pIC50 ([1]; imr-32): 5.97; IC50 ([1]; imr-32, read-out: IC50): 1.07 µM
O=C(N[C@H]1CC[C@H]2CN(Cc3ccccc3)C[C@H]21)C(c1ccccc1)C1CCCC1 (relative stereo)	0.92 µM	0.933 µM	5.15 µM	5.13 µM	
O=C(N[C@H]1CC[C@H]2CN(Cc3cccc(F)c3)C[C@H]21)C(C1CCCCC1)C1CCCCC1	0.99 µM	0.977 µM	> 30 µM		

Source: ChEMBL document CHEMBL2046441, “Synthesis and SAR of 4-aminocyclopentapyrrolidines as N-type Ca²⁺ channel blockers with analgesic activity” (Bioorg Med Chem, 2012)
